Assay outcomes: PubChem, several laboratories
Most compounds without a hit are left out; they make up all but 2% or so of the library.
HIV Rev-RRE inh: disrupts HIV-1 Rev binding to RRE RNA | Rev peptide-RRE RNA binding, FRET | inhibition, % at 8 µM | P05866 | 0.79% of 97,000 active;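 active = inhibition above the screen-wide mean plus 3 SD, cut at about 35% in these data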
Target sequence (P05866 whole entry, looked up): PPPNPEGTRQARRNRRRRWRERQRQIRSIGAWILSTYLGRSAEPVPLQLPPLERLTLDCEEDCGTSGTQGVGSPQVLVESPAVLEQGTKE
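Test system – labelled RRE RNA duplex and labelled Rev peptide · Reagent – labelled Rev peptide · Doses – one concentration, 8 µM nominal · Incubation – 5 + 15 min at 25 °C · Signal – FRET fluorescence readout · Read-out basis – % inhibition of FRET ratio versus controls · Control set – DMSO wells as 0% and neomycin B wells as 100% inhibition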
EphB4 antag: blocks human EphB4 binding to ephrin-B2; AID 720; 0.15% of 97,000 active; P54760; inhibition, % at 7 µM; EphB4 LBD / TNYL-RAW-Alexa532 peptide, fluorescence polarization;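 active = inhibition above the screen-wide mean inhibition plus 3 SD, cut at about 15% in these data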
Plk1 PBD FP: inhibitors of human Plk1 polo box domain binding. P53350. Plk1 PBD phosphopeptide binding, fluorescence polarization. inhibition, %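 (tested at about 20 µM)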. 0.13% of 97,000 active. AID 693; in the data active = inhibition above about 34%, passing the limit was not always enough
Target sequence (P53350 whole entry, looked up, the tested form may be a part): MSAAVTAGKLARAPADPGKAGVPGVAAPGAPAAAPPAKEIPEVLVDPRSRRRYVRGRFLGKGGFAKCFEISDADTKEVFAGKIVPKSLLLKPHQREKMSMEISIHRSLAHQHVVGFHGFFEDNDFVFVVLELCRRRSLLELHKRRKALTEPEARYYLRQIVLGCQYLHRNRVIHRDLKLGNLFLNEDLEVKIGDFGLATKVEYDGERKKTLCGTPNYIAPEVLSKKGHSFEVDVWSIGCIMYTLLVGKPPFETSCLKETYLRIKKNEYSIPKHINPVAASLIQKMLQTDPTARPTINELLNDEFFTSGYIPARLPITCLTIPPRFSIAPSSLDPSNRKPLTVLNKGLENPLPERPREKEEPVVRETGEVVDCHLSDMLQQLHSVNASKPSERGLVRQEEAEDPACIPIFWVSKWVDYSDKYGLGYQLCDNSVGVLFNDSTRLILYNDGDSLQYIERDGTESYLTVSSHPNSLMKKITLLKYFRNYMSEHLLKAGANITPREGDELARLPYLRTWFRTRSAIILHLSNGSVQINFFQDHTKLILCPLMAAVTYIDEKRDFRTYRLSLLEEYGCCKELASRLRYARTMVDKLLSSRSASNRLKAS
PTPN22 act: activators of human LYP (PTPN22) phosphatase; recombinant LYP, DiFMUP fluorescence; 0 = plate median, 100 = signal doubled; activation, % at 2 µM; AID 697; 0.11% of 96,000 active; Q9Y2R2;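 active = activation at 2 µM above a set limit, the mean plus 5 SD, cut at about 37% in these data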
PLK1 inh: blocks human PLK1 kinase activity. recombinant PLK1 kinase, TR-FRET peptide phosphorylation. inhibition, % at 10 µM. 0.53% of 97,000 active. AID 619;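 active = inhibition of 50% or more in the single-concentration screen; inactive = inhibition below 50%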
PTPN22 inh 2: blocks human PTPN22 phosphatase activity; Q9Y2R2; recombinant LYP catalytic domain, DiFMUP fluorescence; inhibition, % at 2 µM; 0.21% of 96,000 active;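 active = inhibition at 2 µM at or above a set limit, the screen mean plus 3 SD, cut at about 24% in these data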
PLK1 confirm: confirmation of human PLK1 kinase inhibitors; shares compounds with PLK1 inh; recombinant PLK1 kinase, TR-FRET peptide phosphorylation; inhibition, % at 10 µM; 20% of 210 active; AID 744;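 active = inhibition at or above 50% in each of two repeat confirmation tests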
TR-FRET interf: interferes with the Plk1 assay readout, not true inhibition; shares compounds with PLK1 inh; Plk1 TR-FRET assay interference, compound added post-reaction; inhibition (interference), % at 10 µM; 210 tested, under 10 active; AID 756;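 active = both duplicate runs show 50% or greater inhibition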
Each line names hits and unclear results; the compound was inactive in the other large screens (follow-up assays come after a bar, where shown).

Nc1[nH]ncc1N=Nc1ccc(Cl)cc1	PLK1 inh 83.1 | PLK1 confirm 74.6 | TR-FRET interf inactive
Cc1cc(C(C#N)c2cccc(Cl)c2)n2ncnc2n1 (stereo not given)	PLK1 inh 71.0 | PLK1 confirm 62.9 | TR-FRET interf inactive
CC(C)c1ccc(C(C(=O)NC(C)(C)C)N(C(=O)CNC(=O)c2ccco2)c2cccnc2)cc1 (stereo not given)	none
CCN1CCN(CC(=O)Nc2ccc3c(c2)OCCO3)C(=O)C1=O	PLK1 inh 73.1 (no result: PTPN22 act, PTPN22 inh 2) | PLK1 confirm inactive | TR-FRET interf inactive
CC1=C(OC(=O)c2ccccc2)C(C)(C)C(c2ccc(Br)cc2)OC1=O (stereo not given)	none
C=C(C)c1cccc(C(C)(C)NC(=O)N2CCN(c3ccccn3)CC2)c1	PLK1 inh 74.3 (no result: PTPN22 act, PTPN22 inh 2) | PLK1 confirm inactive | TR-FRET interf inactive
Cc1ccc(S(=O)(=O)C/N=C(/NC(=S)N(c2ccccc2)c2ccccc2)c2ccccc2)cc1	none
O=C(CSc1nc2ncc(Br)cc2[nH]1)Nc1ccc2c(c1)OCO2	PLK1 inh 70.3 | PLK1 confirm inactive | TR-FRET interf inactive
NC(=O)CSc1nnc(-c2ccncc2)n1-c1ccc(Cl)cc1	PLK1 inh 72.7 (no result: PTPN22 act, PTPN22 inh 2) | PLK1 confirm inactive | TR-FRET interf inactive
CC(=O)c1cccc(NC(=O)c2cnn3ccccc23)c1	PLK1 inh 79.6 (no result: PTPN22 act, PTPN22 inh 2) | PLK1 confirm inactive | TR-FRET interf inactive
O=C(c1oc(=O)c2ccccc2c1-c1ccccc1)N1CCC(O)CC1	PLK1 inh 77.6 (no result: PTPN22 act, PTPN22 inh 2) | PLK1 confirm inactive | TR-FRET interf inactive
CN=c1scc(C)n1/N=C/c1ccc(O)c(O)c1O	PLK1 inh 81.5 | PLK1 confirm 85.5 | TR-FRET interf 69.9
Cc1nn(CC(=O)NCc2cccc3ccccc23)c(=O)c2ccccc12	none
CCOC(=O)C1=NN(C(=O)Nc2cccc(C(F)(F)F)c2)C2C(=O)N(c3cccc(C(F)(F)F)c3)C(=O)C12 (stereo not given)	none
CN(C)CCN(Cc1ccccc1)c1nccc(N(C)C)c1C#N	none
Cc1ccc(NC(=O)CSc2nc3nc(C)cc(C)c3c(=O)[nH]2)cc1	PLK1 inh 73.0 | PLK1 confirm inactive | TR-FRET interf inactive
CC(C)OCC(O)CN1CCNCC1 (stereo not given)	none
O=C(Cn1nc(Cc2cccnc2)c2ccccc2c1=O)NCc1ccc2c(c1)OCO2	PLK1 inh 72.3 (no result: PTPN22 act, PTPN22 inh 2) | PLK1 confirm inactive | TR-FRET interf inactive
Cc1nc(SCC(=O)Nc2cc(C)on2)c2c(=O)n(C)c(=O)n(C)c2n1	none
CCCCSc1nc(N)c(C#N)c(-c2cccs2)c1C#N	none
COc1ccc(C2C(C#N)=C(N)Oc3cc4c(cc32)OCO4)cc1 (stereo not given)	none
COc1ccc(-n2nc(C(=O)NCC(=O)Nc3ccccn3)c3ccccc3c2=O)cc1Cl	none
CO/N=C(/CS(=O)(=O)Cc1ccccc1Cl)c1ccc(Cl)cc1Cl	none
c1ccc(-c2noc(CN3CCN(c4ccccc4)CC3)n2)cc1	PLK1 inh 73.1 (no result: PTPN22 act, PTPN22 inh 2) | PLK1 confirm inactive | TR-FRET interf inactive
COc1ccccc1Nc1ncnc2nc[nH]c12	PLK1 inh 83.8 | PLK1 confirm 79.2 | TR-FRET interf inactive
O=C(O)CSc1nnc(-c2ccncc2)n1-c1ccc(Cl)cc1	none
Cc1ccc(/C=C/c2nc3ccccc3s2)s1	none
COC(=O)CSc1nc2ccc(C)cc2[nH]1	none
Cc1nc(NCCc2ccccc2F)c(C#N)c(C)c1[N+](=O)[O-]	none
CCOC(=O)C(=O)/C(=C\N(C)C)c1onc(-c2c(Cl)cccc2Cl)c1C(=O)OC	none
C=CCc1cc(C)ccc1OCCn1ccnc1	PLK1 inh 85.7 | PLK1 confirm inactive | TR-FRET interf inactive
COC(=O)c1ccc(OCC(=O)c2ccccc2OC)cc1	none
CCC(C)(C)NC(=O)C(c1ccco1)N(C(=O)CNC(=O)c1cccs1)c1cccnc1 (stereo not given)	PLK1 inh 109.0 | PLK1 confirm inactive | TR-FRET interf inactive
O=c1[nH]c(SCc2n[nH]c(=S)n2-c2ccccc2)nc2sc3c(c12)CCC3	none
CCOC(=O)c1ccc(-n2nc(C(F)(F)F)c3c(C)cc(=O)oc32)cc1	none
CCOc1ccc(N2Nc3n[nH]c(N)c3N2)cc1	PLK1 inh 78.4 | PLK1 confirm 68.2 | TR-FRET interf inactive
COC(=O)c1sc2nc(CSc3nc4ccc(C)cc4[nH]3)[nH]c(=O)c2c1C	PLK1 inh 71.4 | PLK1 confirm inactive | TR-FRET interf inactive
c1ccc(CCn2c(C3CC3)nc3ccccc32)cc1	none
O=C(O)c1ccc2c(c1)[C@@H]1C=CC[C@@H]1[C@H](c1ccccn1)N2	PLK1 inh 71.9 | PLK1 confirm 59.4 | TR-FRET interf inactive
COc1ccc(N2Nc3n[nH]c(N)c3N2)cc1	PLK1 inh 79.5 | PLK1 confirm 73.7 | TR-FRET interf inactive
COc1cccc(-c2nnc(SCC(=O)Nc3ccc(S(N)(=O)=O)cc3)n2C)c1	PLK1 inh 110.0 | PLK1 confirm inactive | TR-FRET interf inactive
CCOC(=O)c1ccc(NC(=O)CC2C(=O)N(c3ccc(F)cc3)C(=O)N2CCC(C)C)cc1 (stereo not given)	none
N#CC(c1cccc(Cl)c1)c1ccc2c(C(F)(F)F)cc(C(F)(F)F)nc2n1 (stereo not given)	none
CC1CCN(CC(C)OC(=O)c2ccc3c(c2)OCCO3)CC1 (stereo not given)	PLK1 inh 70.4 (no result: PTPN22 act, PTPN22 inh 2) | PLK1 confirm inactive | TR-FRET interf inactive
Cn1cccc1C1Nc2ccccc2NC2=C1C(=O)CC(C)(C)C2 (stereo not given)	none
COc1cccc(/C=N/NC(=O)c2[nH]c(C)c(C(=O)N/N=C/c3cccc(OC)c3O)c2C)c1O	none
COc1cccc(NC(=O)CN2C(=O)COc3ccc(Cl)cc32)c1	PLK1 inh 76.3 (no result: PTPN22 act, PTPN22 inh 2) | PLK1 confirm inactive | TR-FRET interf inactive
CC1Cc2nc(SCC(=O)Nc3nccs3)n(C)c(=O)c2S1 (stereo not given)	PLK1 inh 73.0 | PLK1 confirm 63.9 | TR-FRET interf inactive
O=C(CCc1ccccc1)Nc1nnc(-c2ccc3c(c2)CCCC3)o1	none
Fc1ccc(Br)cc1C1C=C(c2cccnc2)Nc2ncnn21 (stereo not given)	PLK1 inh 88.2 (no result: PTPN22 act, PTPN22 inh 2) | PLK1 confirm inactive | TR-FRET interf inactive
Cc1nc(NC(=O)CC(C)C)sc1-c1csc(Nc2ccc(Cl)cc2Cl)n1	none
COc1ccc(N2CC(C(=O)NC3CC(C)(C)NC(C)(C)C3)CC2=O)cc1 (stereo not given)	PLK1 inh 70.1 (no result: PTPN22 act, PTPN22 inh 2) | PLK1 confirm inactive | TR-FRET interf inactive
